Data as given in ChEMBL document CHEMBL4706482, “Structural optimization of aminopyrimidine-based CXCR4 antagonists” (Eur J Med Chem, 2020).
The source made the active and inactive calls. No cut-off for these calls is given here.

Tests used:
[1] = target: T1, C-X-C chemokine receptor type 4 (Homo sapiens, UniProt P61073); assay: Antagonist activity at CXCR4 in human HPBALL cells assessed as inhibition of APC-conjugate clone 12G5 antibody signal incubated for 3 hrs by flow cytometric analysis; assay type: cell-based
Target sequence in this assay (P61073 whole entry): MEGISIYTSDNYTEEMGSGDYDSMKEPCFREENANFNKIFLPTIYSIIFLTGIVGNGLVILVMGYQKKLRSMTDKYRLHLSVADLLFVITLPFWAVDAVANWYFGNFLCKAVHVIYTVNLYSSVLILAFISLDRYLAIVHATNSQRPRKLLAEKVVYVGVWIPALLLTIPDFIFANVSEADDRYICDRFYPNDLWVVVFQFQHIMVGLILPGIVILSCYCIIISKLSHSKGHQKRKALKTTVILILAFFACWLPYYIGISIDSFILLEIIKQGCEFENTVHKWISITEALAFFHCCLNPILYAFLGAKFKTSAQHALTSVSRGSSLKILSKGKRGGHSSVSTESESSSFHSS

[2] = target: T2, C-X-C chemokine receptor type 1 (Homo sapiens) (UniProt P25024); assay: Antagonist activity at CXCR1 (unknown origin) stably expressed in HEK293 cells assessed as reduction in IL-8-induced intracellular calcium change up to 10000 nM incubated for 15 mins followed by IL-8-stimulation and measured after 15 mins by cAMP-d2/Eu-Anti-cAM based fluorescence assay; assay type: functional, cell-based; conditions: dose nM <=10000, time 30.0 min, in the assay text read “intracellular cAMP change” for “intracellular calcium change”
T2 sequence (whole entry): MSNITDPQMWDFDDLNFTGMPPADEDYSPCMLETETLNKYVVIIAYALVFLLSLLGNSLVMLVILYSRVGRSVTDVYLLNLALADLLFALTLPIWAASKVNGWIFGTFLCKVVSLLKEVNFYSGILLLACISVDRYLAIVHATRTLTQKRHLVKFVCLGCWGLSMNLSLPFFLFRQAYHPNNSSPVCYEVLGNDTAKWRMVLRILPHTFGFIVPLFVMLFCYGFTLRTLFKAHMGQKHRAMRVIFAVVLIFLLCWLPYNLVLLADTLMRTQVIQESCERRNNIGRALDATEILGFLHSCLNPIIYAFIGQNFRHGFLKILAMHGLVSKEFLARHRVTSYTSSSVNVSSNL
Method in brief: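 HEK293 cells overexpressing CXCR1, trypsin-dissociated, 2000 cells/well. Compound in a 10-point 4-fold series, 15 min at rt, then forskolin 4.4 µM plus IL-8 100 nM (in the added solution) for 15 min at rt. cAMP measured with cAMP-d2/Eu-anti-cAMP HTRF, 60 min at rt, read at 665/615 nm.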

CYP3A4 = CYP3A4 (Homo sapiens, UniProt P08684); assay: Inhibition of CYP3A4 in human liver microsomes using midazolam as substrate at 10 uM preincubated for 10 mins followed by NADPH addition and measured after 10 mins by LC-MS/MS analysis relative to control; assay type: ADME; conditions: probe midazolam, time 20 min
Method in brief: (§1)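 Human liver microsomes 0.2 mg/mL in 100 mM phosphate, pH 7.4, compound 10 µM, probe substrate midazolam 1 µM (CYP3A4) or dextromethorphan 5 µM (CYP2D6). After a 10 min preincubation, reaction started with 1 mM NADPH, 37 °C for 10 min, then stopped with cold acetonitrile. Metabolites quantified by LC-MS/MS. Triplicate incubations.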

[3] = Half life in rat liver microsomes at 1 uM preincubated for 10 mins followed by NADPH addition and measured up to 60 mins by LC-MS/MS analysis; assay type: ADME, Microsome; conditions: time <=70 min
[4] = target: T3, C-C chemokine receptor type 6 (Homo sapiens) (UniProt P51684); assay: Antagonist activity at CCR6 in human CD4-positive cells assessed as inhibition of CCL20-induced calcium signal up to 10000 nM by FLIPR assay; assay type: functional, cell-based; conditions: CD4+ve Th, dose nM <=10000
T3 sequence (whole entry): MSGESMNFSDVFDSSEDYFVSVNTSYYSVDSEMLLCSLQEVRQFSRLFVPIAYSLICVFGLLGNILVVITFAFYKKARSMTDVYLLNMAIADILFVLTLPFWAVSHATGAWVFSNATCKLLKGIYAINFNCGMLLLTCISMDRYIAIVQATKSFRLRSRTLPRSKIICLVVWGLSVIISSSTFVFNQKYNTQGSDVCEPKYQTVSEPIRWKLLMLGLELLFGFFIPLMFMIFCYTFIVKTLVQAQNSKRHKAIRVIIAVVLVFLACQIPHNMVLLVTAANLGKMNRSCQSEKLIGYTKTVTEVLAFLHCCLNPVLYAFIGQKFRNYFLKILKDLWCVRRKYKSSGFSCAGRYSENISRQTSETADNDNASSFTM
Method in brief: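 Cryopreserved activated human CD4+ CCR6-enriched T cells at 2.5×10^6/mL in HBSS/20 mM HEPES/0.005% P-104, loaded with Calcium 4 dye. Compound final 10 µM to 0.035 nM in 0.5% DMSO, followed by CCL20 stimulation. Calcium flux read on FLIPR Tetra. % effect taken relative to on-plate controls; IC50 from a four-parameter logistic fit.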

Hepa1-6 = assay: Cytotoxicity against […] cells assessed as reduction in cell viability up to 1000 nM by CellTiter-Glo assay; assay type: functional, cell-based; conditions: dose nM <=1000
MEF = assay: Cytotoxicity against MEF cells assessed as reduction in cell viability up to 1000 nM by CellTiter-Glo assay; assay type: cell-based; conditions: mouse
Method in brief: (§2)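 Cell viability measured with CellTiter-Glo ATP luminescence at compound concentrations up to 1000 nM.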

[5] = Intrinsic clearance in rat liver microsomes at 1 uM preincubated for 10 mins followed by NADPH addition and measured up to 60 mins by LC-MS/MS analysis; assay type: ADME, Microsome; conditions: time <=70 min, read-out: CLH
L929 = assay: Cytotoxicity against mouse L929 cells assessed as reduction in cell viability up to 1000 nM by CellTiter-Glo assay; assay type: cell-based
[6] = target: Voltage-gated inwardly rectifying potassium channel KCNH2 (Homo sapiens, UniProt Q12809); assay: Inhibition of human ERG stably expressed in CHO cells after 4 mins; assay type: cell-based
Method in brief: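 hERG-expressing CHO cells on automated QPatch. Holding potential -80 mV, 500 ms step to +20 mV, tail current measured at -50 mV, pulses every 20 s. External solution 4 mM K⁺, 1 mM Mg²⁺, 2 mM Ca²⁺. Effect quantified 4 min after compound application.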

[7] = target: T1, C-X-C chemokine receptor type 4; assay: Antagonist activity at CXCR4 in human CD4-positive T cells assessed as inhibition of CXCL12-induced calcium signal incubated for 20 mins by FLIPR assay; assay type: functional, cell-based, CD4+ve Th
Target sequence in this assay (P61073 whole entry): as the sequence (P61073 whole entry) above

[8] = Apparent permeability across apical to basal side in human Caco2 cells at 10 uM after 90 mins by LC-MS/MS analysis; assay type: ADME, cell-based; conditions: Caco-2
Method in brief: (§3)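 Caco-2 cells grown 21–28 days on polycarbonate inserts. TEER and Lucifer Yellow checked before and after the assay. Compound at 10 µM in HBSS with 25 mM HEPES, pH 7.4, tested A-B and B-A, 37 °C for 90 min. Samples quantified by LC-MS/MS against a standard curve.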

[9] = Protein binding in mouse plasma; assay type: ADME, cell-free; conditions: read-out: PPB (converted)
[10] = Protein binding in human plasma; assay type: ADME, cell-free; conditions: read-out: PPB
CYP2D6 = CYP2D6 (Homo sapiens, UniProt P10635); assay: Inhibition of CYP2D6 in human liver microsomes using dextromethorphan as substrate at 10 uM preincubated for 10 mins followed by NADPH addition and measured after 10 mins by LC-MS/MS analysis relative to control; assay type: ADME; conditions: probe dextromethorphan, time 20 min; method in brief: as §1
[11] = Efflux ratio in across basolateral to apical side over apical to basolateral side in human Caco2 cells at 10 uM after 90 mins by LC-MS/MS analysis; assay type: ADME, cell-based; conditions: Caco-2; method in brief: as §3
[12] = Protein binding in rat plasma; assay type: ADME, cell-free; conditions: read-out: PPB (converted)
[13] = target: T1, C-X-C chemokine receptor type 4; assay: Antagonist activity at CXCR4 in human MDA-MB-231 cells assessed as inhibition of CXCL12-mediated chemotaxis at 100 nM after 22 hrs by transwell assay; conditions: filed as antagonist
Target sequence in this assay (P61073 whole entry, looked up): as the sequence (P61073 whole entry) above

MDA-MB-231 = assay: Cytotoxicity against human MDA-MB-231 cells assessed as reduction in cell viability up to 1000 nM by CellTiter-Glo assay; assay type: functional, cell-based; conditions: dose nM <=1000; method in brief: as §2

CYP3A4, sequence (P08684 whole entry): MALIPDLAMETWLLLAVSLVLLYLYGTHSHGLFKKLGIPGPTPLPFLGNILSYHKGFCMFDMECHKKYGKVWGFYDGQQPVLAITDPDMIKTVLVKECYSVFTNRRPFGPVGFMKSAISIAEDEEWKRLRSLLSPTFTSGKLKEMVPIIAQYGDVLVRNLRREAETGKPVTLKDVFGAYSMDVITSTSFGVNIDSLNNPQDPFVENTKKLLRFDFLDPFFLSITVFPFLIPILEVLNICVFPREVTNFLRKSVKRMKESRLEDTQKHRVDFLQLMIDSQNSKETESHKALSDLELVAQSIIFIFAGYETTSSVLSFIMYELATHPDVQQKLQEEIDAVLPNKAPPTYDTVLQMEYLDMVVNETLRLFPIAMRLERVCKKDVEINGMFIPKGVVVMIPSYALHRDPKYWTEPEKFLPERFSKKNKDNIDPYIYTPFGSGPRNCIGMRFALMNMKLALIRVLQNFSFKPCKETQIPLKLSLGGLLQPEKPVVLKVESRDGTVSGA
CYP2D6, sequence (P10635 whole entry): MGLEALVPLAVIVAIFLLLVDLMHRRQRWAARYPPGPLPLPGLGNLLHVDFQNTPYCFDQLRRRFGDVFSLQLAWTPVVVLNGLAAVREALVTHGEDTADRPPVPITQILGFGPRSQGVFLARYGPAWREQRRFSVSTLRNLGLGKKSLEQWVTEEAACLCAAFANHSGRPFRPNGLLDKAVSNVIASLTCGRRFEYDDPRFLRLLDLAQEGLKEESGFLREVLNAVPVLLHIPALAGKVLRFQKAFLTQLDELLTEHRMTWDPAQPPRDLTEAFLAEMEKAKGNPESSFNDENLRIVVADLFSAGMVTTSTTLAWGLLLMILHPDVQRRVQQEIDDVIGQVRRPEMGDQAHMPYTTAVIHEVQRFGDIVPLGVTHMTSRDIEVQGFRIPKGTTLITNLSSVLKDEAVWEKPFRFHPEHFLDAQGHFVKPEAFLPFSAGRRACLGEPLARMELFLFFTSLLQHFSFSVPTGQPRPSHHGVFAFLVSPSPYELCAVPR
Voltage-gated inwardly rectifying potassium channel KCNH2, sequence (Q12809 whole entry): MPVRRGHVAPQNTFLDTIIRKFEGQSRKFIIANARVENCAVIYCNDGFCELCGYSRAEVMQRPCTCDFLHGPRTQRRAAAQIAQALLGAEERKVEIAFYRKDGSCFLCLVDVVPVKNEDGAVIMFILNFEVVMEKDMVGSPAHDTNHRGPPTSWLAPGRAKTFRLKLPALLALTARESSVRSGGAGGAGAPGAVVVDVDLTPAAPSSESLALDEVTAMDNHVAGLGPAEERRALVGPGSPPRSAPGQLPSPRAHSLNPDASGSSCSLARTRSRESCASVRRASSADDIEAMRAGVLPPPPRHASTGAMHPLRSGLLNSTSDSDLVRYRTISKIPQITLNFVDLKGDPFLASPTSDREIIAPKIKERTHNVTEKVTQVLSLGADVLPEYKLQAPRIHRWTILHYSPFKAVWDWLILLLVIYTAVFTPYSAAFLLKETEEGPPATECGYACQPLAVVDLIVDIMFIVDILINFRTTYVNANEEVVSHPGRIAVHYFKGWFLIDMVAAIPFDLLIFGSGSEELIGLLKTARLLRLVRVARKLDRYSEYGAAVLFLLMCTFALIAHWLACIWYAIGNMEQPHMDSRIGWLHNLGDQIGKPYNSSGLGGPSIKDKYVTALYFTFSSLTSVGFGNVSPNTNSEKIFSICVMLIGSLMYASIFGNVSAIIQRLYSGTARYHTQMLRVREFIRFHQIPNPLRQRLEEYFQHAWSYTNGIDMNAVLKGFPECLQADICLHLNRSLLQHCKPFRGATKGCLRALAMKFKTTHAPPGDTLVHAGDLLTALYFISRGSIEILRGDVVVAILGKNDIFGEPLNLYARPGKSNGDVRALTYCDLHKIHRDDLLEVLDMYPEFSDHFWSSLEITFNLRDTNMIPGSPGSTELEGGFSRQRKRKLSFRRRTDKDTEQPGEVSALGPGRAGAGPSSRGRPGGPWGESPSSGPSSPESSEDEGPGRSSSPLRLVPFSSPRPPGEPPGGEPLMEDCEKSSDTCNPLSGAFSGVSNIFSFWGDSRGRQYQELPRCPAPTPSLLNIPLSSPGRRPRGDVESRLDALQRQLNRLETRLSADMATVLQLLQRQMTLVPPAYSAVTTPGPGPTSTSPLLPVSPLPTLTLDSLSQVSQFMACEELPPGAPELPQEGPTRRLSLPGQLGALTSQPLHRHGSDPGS

IC50 [1] | Compound | further results
51 nM | Cc1nc(CN(CC2CC2)C2CCCc3cccnc32)cc(N2CCN(C)CC2)n1 (racemic) | 
8.3 nM | Cc1nc(CN(C)[C@H]2CCCc3cccnc32)cc(N2CCN(C)[C@H](C)C2)n1 | 
30 nM | Cc1nc(CN(C)[C@H]2CCCc3cccnc32)cc(N2CCN3CCC[C@@H]3C2)n1 | 
25 nM | CCc1nc(CN(C)C2CCCc3cccnc32)cc(N2CCN(C)CC2)n1 (racemic) | 
78 nM | CCOc1nc(CN(C)C2CCCc3cccnc32)cc(N2CCN(C)CC2)n1 (racemic) | 
66 nM | Cc1nc(CN(C)[C@H]2CCCc3cccnc32)cc(NCCN2CCOCC2)n1 | 
12 nM | Cc1nc(CN(C)C2CCCc3cccnc32)c(F)c(N2CCN(C)CC2)n1 (racemic) | 
21 nM | Cc1nc(CN(C)[C@H]2CCCc3cccnc32)cc(N2CCN(C)C[C@H]2C)n1 | 
23 nM | CN1CCN(c2cc(CN(C)C3CCCc4cccnc43)nc(C3CC3)n2)CC1 (racemic) | 
> 10000 nM | Cc1nc(CN(C)[C@H]2CCCc3cccnc32)cc(N(C)CCO)n1 | 
18 nM | Cc1nc(CN(C)[C@H]2CCCc3cccnc32)cc(N2CCN3CCC[C@H]3C2)n1 | 
14 nM | Cc1nc(CN(C)[C@H]2CCCc3cccnc32)cc(N2CCN(C)[C@@H](C)C2)n1 | 
8.3 nM | Cc1nc(CN(C)[C@H]2CCCc3cccnc32)cc(N2C[C@@H](C)N(C)[C@@H](C)C2)n1 | 
293 nM | CN1CCN(c2cc(CN(C)[C@H]3CCCc4cccnc43)nc(C(F)(F)F)n2)CC1 | 
151 nM | CC(C)Oc1nc(CN(C)C2CCCc3cccnc32)cc(N2CCN(C)CC2)n1 (racemic) | 
101 nM | Cc1nc(CN(C)[C@H]2CCCc3cccnc32)cc(N2CCC(N3CCOCC3)CC2)n1 | 
2890 nM | CN1CCN(c2cc(CN(C)C3CCCc4cccnc43)nc(-c3ccccc3)n2)CC1 (racemic) | 
130 nM | Cc1nc(CN(C)[C@H]2CCCc3cccnc32)cc(N2CCN(C3COC3)CC2)n1 | 

IC50 [1] | Compound | further results
1290 nM | CN1CCN(c2cc(CN(C)C3CCCc4cccnc43)nc(-c3cnn(C)c3)n2)CC1 (racemic) | 
23 nM | CN1CCN(c2cc(CN(C)C3CCCc4cccnc43)nc(N)n2)CC1 (racemic) | 
96 nM | Cc1nc(CN(C)[C@H]2CCCc3cccnc32)cc(N2CCC(N3CCN(C)CC3)CC2)n1 | 
14 nM | Cc1nc(CN(C)[C@H]2CCCc3cccnc32)cc(N2CCN(C)C[C@@H]2C)n1 | 
58 nM | CNc1nc(CN(C)C2CCCc3cccnc32)cc(N2CCN(C)CC2)n1 (racemic) | 
17 nM | CCN(Cc1cc(N2CCN(C)CC2)nc(C)n1)C1CCCc2cccnc21 (racemic) | 
70 nM | Cc1nc(CN(C)[C@H]2CCCc3cccnc32)cc(N2CCN(C3CC3)CC2)n1 | 
> 10000 nM | CN1CCN(c2cc(CN(C)C3CCCc4cccnc43)nc(N3CCCC3)n2)CC1 (racemic) | 
930 nM | CC(C)Nc1nc(CN(C)C2CCCc3cccnc32)cc(N2CCN(C)CC2)n1 (racemic) | 
10 nM | CCN1CCN(c2cc(CN(C)[C@H]3CCCc4cccnc43)nc(C)n2)CC1 | 
2440 nM | CN1CCN(c2cc(CN(C)C3CCCc4cccnc43)nc(N3CCOCC3)n2)CC1 (racemic) | 
33 nM | Cc1nc(CN(C)C2CCCc3cccnc32)c(C#N)c(N2CCN(C)CC2)n1 (racemic) | 
36 nM | Cc1nc(CN(C)[C@H]2CCCc3cccnc32)cc(NCCCN2CCOCC2)n1 | 
256 nM | CC(C)c1nc(CN(C)C2CCCc3cccnc32)cc(N2CCN(C)CC2)n1 (racemic) | 
25 nM | COc1nc(CN(C)C2CCCc3cccnc32)cc(N2CCN(C)CC2)n1 (racemic) | 
792 nM | CN1CCN(c2cc(CN(C)C3CCCc4cccnc43)nc(N(C)CCO)n2)CC1 (racemic) | 
105 nM | CCNc1nc(CN(C)C2CCCc3cccnc32)cc(N2CCN(C)CC2)n1 (racemic) | 
> 10000 nM | CN1CCN(c2cc(CN(C)C3CCCc4cccnc43)nc(N(C)C)n2)CC1 (racemic) | 

Compound | IC50 [1] | further results
Cc1nc(CN(C)[C@H]2CCCc3cccnc32)cc(N2CCN(C)CC2)n1 | 8.8 nM | Activity [2]: inactive; inhibition at 10 min, 10 µM (CYP3A4): 48%; half-life at 1 µM [3]: 1.6 min; Activity [4]: inactive; Activity (Hepa1-6): inactive; Activity (MEF): Non-Toxic; CLint scaled at 1 µM [5]: 1570 mL/min/kg; Activity (L929): Non-Toxic; IC50 [6]: 8000 nM; IC50 [7]: 0.02 nM; Papp A→B at 1.5 h, 10 µM [8]: 27 ×10⁻⁶ cm/s; fraction unbound [9]: 0.11; fraction unbound [10]: 0.01; inhibition at 10 min, 10 µM (CYP2D6): 57%; efflux ratio at 1.5 h, 10 µM [11]: 0.86; fraction unbound [12]: 0.18; Activity [13]: Active; Activity (MDA-MB-231): inactive
Cc1nc(CN(C)C2CCCc3cccnc32)cc(N2CCN(C)CC2)n1 (racemic) | 12 nM | 
